The target of series [1] is T1, Bile acid receptor (Homo sapiens) (UniProt Q96RI1).
T1 sequence (whole entry): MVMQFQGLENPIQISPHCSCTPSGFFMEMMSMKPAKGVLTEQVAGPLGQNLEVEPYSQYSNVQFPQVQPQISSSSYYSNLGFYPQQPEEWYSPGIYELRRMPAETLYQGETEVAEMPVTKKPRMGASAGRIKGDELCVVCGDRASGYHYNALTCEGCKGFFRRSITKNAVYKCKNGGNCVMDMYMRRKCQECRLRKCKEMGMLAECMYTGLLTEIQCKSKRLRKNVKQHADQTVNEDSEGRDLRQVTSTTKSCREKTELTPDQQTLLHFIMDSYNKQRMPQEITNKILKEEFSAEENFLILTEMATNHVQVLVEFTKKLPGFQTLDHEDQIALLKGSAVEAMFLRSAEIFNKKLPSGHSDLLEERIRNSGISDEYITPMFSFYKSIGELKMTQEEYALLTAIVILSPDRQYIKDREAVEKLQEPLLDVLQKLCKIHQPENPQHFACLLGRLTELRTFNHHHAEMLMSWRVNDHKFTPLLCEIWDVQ
Description: Transactivation of full-length FXR (unknown origin) expressed in HEK293 cells at 100 uM after 18 hrs by dual-glo luciferase reporter gene assay relative to CDCA. The series is classed as cell-based. In a few lines: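 HEK293 cells co-transfected by calcium phosphate with full-length FXR expression plasmid, FXRE-driven firefly luciferase reporter and Renilla normalization vector. Compound added at 100 μM 6 h after transfection; dual luciferase read 18 h later. Firefly normalized to Renilla, expressed as fold activation over untreated cells, then as percent of maximal fold induction by CDCA. At least two separate experiments, triplicate assays.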

For series [2], the system named is HEK293. In words: Effect on renilla luciferase expression in HEK293 cells at 100 uM after 18 hrs by dual-glo luciferase reporter gene assay. As to conditions: human, hek293, 18 h. The series is classed as ADME, cell-based. The gist of the method:
(§1)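 HEK293 in DMEM with 10% FBS, 37 °C, 5% CO2; calcium phosphate co-transfection in serum-free medium with TK-FXRE-luc reporter (50 ng), Renilla vector (20 ng) and full-length FXR plasmid (30 ng) per well. Compounds added 6 h post-transfection, cells harvested 18 h later; Renilla luminescence (Dual-Glo) monitored as the cell-status control over 0.1–250 μM.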

Series [3] has as its target T2, Bile acid receptor (Homo sapiens, UniProt Q96RI1).
T2 sequence (Q96RI1 whole entry): T1 sequence (whole entry)
In words: Transactivation of full-length FXR (unknown origin) expressed in HEK293 cells after 18 hrs by dual-glo luciferase reporter gene assay. It is filed as cell-based.

For series [4], the system named is HEK293. Description: Cytotoxicity against HEK293 cells assessed as effect on renilla luciferase expression at 0.1 to 250 uM after 18 hrs by dual-glo luciferase reporter gene expression. It is filed as cell-based. As to conditions: human, hek293, 18 h. In a few lines:
as §1

The record followed here is ChEMBL document CHEMBL4257546, “Discovery of new FXR agonists based on 6-ECDCA binding properties by virtual screening and molecular docking” (Medchemcomm, 2018).

The source made the active and inactive calls.

On to `O=C(Nc1ccccc1)Nc1ccccc1NS(=O)(=O)c1ccccc1`, for which the result in series [1] was inactive. Moreover, in series [2], the Activity result is on record as “Non-Toxic”.

Turning to `NC(=O)CSc1ccccc1NC(=O)Nc1ccc(Cl)c(Cl)c1`, the result in series [1] was inactive. Further, in series [2], the Activity result was “Non-Toxic”.

In the case of `COC(=O)/C=C/c1ccc(OCC(=O)NC2c3ccccc3-c3ccccc32)c(OC)c1`, the result in series [1] was inactive. For the same molecule, the Activity result in series [2] is given as “Non-Toxic”.

Turning to `CCn1c(CNc2ccc(Cl)cc2)nnc1SCC(=O)NNC(=O)c1ccc(Cl)cc1`, the outcome in series [1] was inactive. For the same molecule, the Activity result in series [2] is listed as “Non-Toxic”.

Take `O=C(CN1CC(C(=O)N2CCCCC2)Oc2ccccc21)NC(=O)NCc1ccco1` (stereo unspecified): in series [1], the result was inactive. The Activity entry in series [2] is reported as “Non-Toxic”.

As to `CN(Cc1ccc(N2CCCCC2)cc1)C(=O)c1n[nH]c(=O)c2ccccc12`, in series [1], the Efficacy is 60.3%. Also, the EC50 in series [3] was 14.4 µM. For the same molecule, the Activity entry in series [2] and in series [4] was “Non-Toxic” in each case.

Turning to `Nc1nc(CSc2nnnn2Cc2ccccc2)nc(Nc2ccccc2)n1`, the outcome in series [1] was inactive. For the same molecule, in series [2], the Activity result is on record as “Non-Toxic”.

Consider `Cc1cc(CNC(=O)c2ccccc2SC2CCS(=O)(=O)C2)ccc1F` (stereo unspecified), for which the outcome in series [1] was inactive. For the same molecule, in series [2], the Activity entry was “Non-Toxic”.

Consider `CC(Sc1nnc(C2CCCC2)[nH]1)C(=O)Nc1sccc1C(N)=O` (stereo unspecified), for which, in series [1], the outcome was inactive. The Activity result in series [2] was “Non-Toxic”.

`O=C(O)c1ccccc1-c1ccccc1C(=O)N1CCN(Cc2ccc3c(c2)OCO3)CC1` displayed an Efficacy in series [1] of 55.1%. In series [3], this molecule displayed an EC50 of 5.99 µM. Also, the Activity entry in series [2] and in series [4] was “Non-Toxic” throughout.

Turning to `CS(=O)(=O)N1CCC(NC(=O)CC(NC(N)=O)c2ccccc2F)CC1` (stereo unspecified), in series [1], the result was inactive. In series [2], the Activity result is recorded as “Non-Toxic”.

Take `CNC(=O)C1CN(CC(=O)Nc2cc(C)c(Cl)cc2OC)c2ccccc2O1` (stereo unspecified): the result in series [1] was inactive. Moreover, in series [2], the Activity result is given as “Non-Toxic”.

Turning to `COc1cc([N+](=O)[O-])ccc1NC(=O)CNc1ccccc1N1CCCC1=O`, the Efficacy in series [1] turned out to be 120%. In addition, in series [3], the midpoint of the response, the EC50, lay at 4.33 µM. Besides, the Activity entry in series [2] and in series [4] was “Non-Toxic” each time.

As for `COc1ccc(Nc2ccc(NC(=O)c3ccccc3NS(=O)(=O)c3cc(C)ccc3C)cc2)cc1`, in series [1], the outcome was inactive. Also, the Activity result in series [2] was “Non-Toxic”.

For `NC(=O)CSc1ccccc1NCC(=O)Nc1ccc(Cl)cc1Cl`, the result in series [1] was inactive. In series [2], the Activity result is on record as “Non-Toxic”.

As for `COc1ccc(CN(C)C(=O)c2c[nH]c3ccccc23)cc1F`, in series [1], the outcome was inactive. The Activity result in series [2] was “Non-Toxic”.

For the molecule `Cc1nn(-c2ccccc2)c(N)c1C(O)(CC(=O)C(F)(F)F)C(F)(F)F` (stereo unspecified), in series [1], the outcome was inactive. Moreover, in series [2], the Activity result was “Non-Toxic”.

In the case of `Cc1cc(/N=N/Cc2ccccc2)nc(NS(=O)(=O)c2ccccc2Cl)n1`, in series [1], the result was inactive. Further, the Activity entry in series [2] is recorded as “Non-Toxic”.

Take `CCOC(=O)CC(c1ccc(F)cc1)C1CCN(C(=O)c2ccc([N+](=O)[O-])o2)CC1` (stereo unspecified): the outcome in series [1] was inactive. In series [2], the Activity result was “Non-Toxic”.

Regarding `Cc1ccc([N+](=O)[O-])cc1NCC(=O)Nc1cc(C(F)(F)F)ccc1-n1cncn1`, in series [1], the outcome was inactive. Moreover, the Activity result in series [2] is listed as “Non-Toxic”.

In the case of `O=C(COc1ccccc1Cl)NNC(=O)c1cccc(NS(=O)(=O)c2ccc3c(c2)OCCCO3)c1`, in series [1], the outcome was inactive. The Activity entry in series [2] is “Non-Toxic”.

In the case of `CC(NS(=O)(=O)c1ccccc1F)C(=O)Cc1nc2ccccc2[nH]1` (stereo unspecified), the result in series [1] was inactive. In series [2], the Activity result is on record as “Non-Toxic”.

As to `O=C(CN(Cc1ccc2c(c1)OCO2)C1CCCC1)Nc1cccc2ccccc12`, the outcome in series [1] was inactive. Besides, the Activity entry in series [2] is given as “Non-Toxic”.

`CC1(CSc2cccc(C(=O)NCc3cccs3)c2)NC(=O)NC1=O` (stereo unspecified): the result in series [1] was inactive. For the same molecule, in series [2], the Activity result is reported as “Non-Toxic”.

With `O=C(Nc1ccc(N2CCOCC2)cc1)c1ccccc1SC1CCS(=O)(=O)C1` (stereo unspecified), the outcome in series [1] was inactive. For the same molecule, the Activity entry in series [2] was “Non-Toxic”.
